# pIC50: −log10 of the molar value. The source made the active and inactive calls. No cut-off for these calls is given here.
# Key:
# [1] = Chemical stability of the compound in aqueous phosphate buffered saline assessed as half life at pH 7.4 in presence of 4 mM glutathione; format: physicochemical; conditions: gsh
# NCI-H2122 = assay: Antiproliferative activity against human NCI-H2122 cells after 72 hrs by MTT assay; format: functional, cell-based; conditions: NCI-H2122, 72 h
# Summary of the method: (§1)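 Compounds (10 mM DMSO stocks, final DMSO ≤0.1%) added at increasing concentrations in PBS, incubated 72 h at 37 °C. MTT read-out, six repeats per concentration, at least two independent experiments.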
# NCI-H1703 [2] = assay: Antiproliferative activity against human NCI-H1703 cells after 72 hrs by MTT assay; format: functional, cell-based; conditions: NCI-H1703, 72 h; summary of the method: as §1
# [3] = Antiproliferative activity against human NCI-H1944 cells after 72 hrs by MTT assay; format: functional, cell-based; conditions: NCI-H1944, 72 h; summary of the method: as §1
# [4] = Antiproliferative activity against human NCI-H1373 cells after 72 hrs by MTT assay; format: functional, cell-based; conditions: NCI-H1373, 72 h; summary of the method: as §1
# NCI-H441 = assay: Antiproliferative activity against human NCI-H441 cells after 72 hrs by MTT assay; format: functional, cell-based; conditions: NCI-H441, 72 h; summary of the method: as §1
# [5] = Activation of JNK phosphorylation at Thr183 and Tyr185 in human NCI-H1703 cells at 1 uM within 30 mins by Western blot analysis; format: cell-based
# NCI-H1703 [6] = assay: Upregulation of ATF3 expression in human NCI-H1703 cells at 1 uM pretreated with ATF3 siRNA for 48 hrs before compound challenge measured after 8 hrs by Western blot analysis; format: functional, cell-based
# Summary of the method: (§2)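 H1703 cells at 60% confluence transfected with ATF3 siRNA, nonsilencing siRNA or reagent only (mock). After 48 h, cells treated with 1 μM compound or equal-volume DMSO for 8 h, then lysed. Western blots probed for ATF3, cleaved PARP p85 and cleaved caspase-3, with β-actin as loading control.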
# [7] = Activation of JNK phosphorylation in human NCI-H1703 cells assessed as c-jun phosphorylation at Ser63 at 1 uM pretreated for 30 mins by Western blot analysis in presence of JNK inhibitor 1,9-pyrazoloanthrone; format: cell-based
# Summary of the method: (§3)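 Before compound exposure (1 μM), H1703 cells received the JNK inhibitor 1,9-pyrazoloanthrone at 50 μM for 30 min. Phosphorylated JNK, ATF2 and c-jun, and ATF3 protein, then detected by Western blot. Representative blots shown.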
# [8] = Activation of JNK phosphorylation in human NCI-H1703 cells assessed as ATF2 phosphorylation at Thr71 at 1 uM pretreated for 30 mins by Western blot analysis in presence of JNK inhibitor 1,9-pyrazoloanthrone; format: cell-based; summary of the method: as §3
# [9] = Activation of JNK phosphorylation in human NCI-H1703 cells assessed as increase in ATF3 mRNA level at 1 uM after 1.5 hrs by quantitative real-time PCR analysis relative to control; format: cell-based
# Summary of the method: (§4)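 Cells were H1703 treated with compound or DMSO control. Total RNA was isolated and residual genomic DNA removed. ATF3 mRNA was measured by quantitative RT-PCR with β-actin as internal control. Reported as mean ± SE.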
# NCI-H1703 [10] = assay: Antitumor activity against human NCI-H1703 cells xenografted in NCr nu/nu Charles river mouse assessed as tissue death in tumor at 6 umol/kg, iv administered 3 times a week for 3 weeks by H and E staining method relative to control; format: functional, organism-based
# Summary of the method: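 Female athymic NCr-nu/nu mice, 7 weeks old, received 5×10^6 H1703 cells s.c. in the flank. Tumors excised 2 h after the last dose, H&E stained, and scored for areas of cell death against vehicle controls.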
# [11] = Activation of JNK phosphorylation in human NCI-H1703 cells assessed as increase in ATF3 protein level at 1 uM within 2 hrs by Western blot analysis in presence of JNK inhibitor 1,9-pyrozoloanthrone; format: cell-based; summary of the method: as §3
# NCI-H1703 [12] = assay: Induction of apoptosis in human NCI-H1703 cells assessed as apoptotic cells at 1 uM after 6 hrs by FACS analysis (reference value: 0.05%); format: functional
# Mus musculus [13] = assay: Induction of JNK phosphorylation in human NCI-H1703 cells xenografted NCr nu/nu Charles river mouse tumor at 6 umol/kg, iv administered 3 times a week for 3 weeks by immunohistochemical analysis; format: functional, organism-based
# NCI-H1703 [14] = assay: Induction of apoptosis in human NCI-H1703 cells assessed as PARP p85 cleavage at 1 uM pretreated with ATF3 siRNA for 48 hrs before compound challenge measured after 8 hrs by Western blot analysis; format: functional, cell-based; summary of the method: as §2
# [15] = Activation of JNK phosphorylation at Thr183 and Tyr185 in human NCI-H1703 cells at 1 uM pretreated for 1 hr measured after 30 mins by Western blot analysis in presence of ROS scavenger tiron
# NCI-H1703 [16] = assay: Induction of apoptosis in human NCI-H1703 cells assessed as PARP cleavage after 1 to 6 hrs by Western blot analysis; format: functional, cell-based
# NCI-H1703 [17] = assay: Induction of apoptosis in human NCI-H1703 cells assessed as caspase 7 activation after 1 to 6 hrs by Western blot analysis; format: functional, cell-based
# [18] = Activation of JNK phosphorylation in human NCI-H1703 cells assessed as c-jun phosphorylation at Ser63 at 1 uM by Western blot analysis; format: cell-based
# Summary of the method: (§5)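 Lysates immunoblotted with phospho-specific antibodies against SEK1/MKK4, SAPK/JNK, ATF2 and c-jun. Membranes reprobed for total SAPK/JNK as loading control. Representative blots shown.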
# NCI-H1703 [19] = assay: Antitumor activity against human NCI-H1703 cells xenografted in athymic NCr Charles river nu/nu mouse assessed as reduction of tumor weight at 6 umol/kg, iv administered 3 times a week for 3 weeks relative to vehicle treated control; format: functional; parameters: scale not given: the % may be the effect or the level left
# Summary of the method: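 H1703 cells (5×10^6) injected s.c. into the flank of 7-week-old female athymic NCr-nu/nu mice. Dosing began once tumors reached at least 2×2×2 mm (typically 4 weeks). Body weight recorded before each injection. Mice sacrificed 2 h after the last dose and tumors excised and weighed. 13–15 mice/group; Mann-Whitney test; mean ± SE.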
# [20] = target: T1, Dual specificity mitogen-activated protein kinase kinase 4 (Homo sapiens) (UniProt P45985); assay: Activation of SEK1 phosphorylation at Thr261 in human NCI-H1703 cells at 1 uM by Western blot analysis; format: cell-based; summary of the method: as §5
# T1 sequence (whole entry): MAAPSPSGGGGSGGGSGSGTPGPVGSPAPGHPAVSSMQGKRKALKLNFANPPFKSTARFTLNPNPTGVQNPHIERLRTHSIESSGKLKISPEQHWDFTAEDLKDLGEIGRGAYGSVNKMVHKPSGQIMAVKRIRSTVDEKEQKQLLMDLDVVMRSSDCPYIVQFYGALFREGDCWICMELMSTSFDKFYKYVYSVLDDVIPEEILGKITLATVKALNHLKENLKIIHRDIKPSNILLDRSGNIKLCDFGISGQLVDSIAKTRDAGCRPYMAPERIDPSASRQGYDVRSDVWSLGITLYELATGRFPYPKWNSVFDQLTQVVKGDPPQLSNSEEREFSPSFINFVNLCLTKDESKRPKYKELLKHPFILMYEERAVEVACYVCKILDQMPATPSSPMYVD
# NCI-H1703 [21] = assay: Antitumor activity against human NCI-H1703 cells xenografted in athymic NCr Charles river nu/nu mouse assessed as reduction of tumor growth at 6 umol/kg, iv administered 3 times a week for 3 weeks relative to vehicle treated control; format: functional, organism-based
# Summary of the method: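 H1703 xenografts (5×10^6 cells s.c., flank) in 7-week-old female athymic NCr-nu/nu mice, treated from tumor size ≥2×2×2 mm. Mice killed 2 h after the last dose; tumors excised and weighed. 13–15 mice/group; Mann-Whitney test against vehicle.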
# [22] = Activation of JNK phosphorylation in human NCI-H1703 cells assessed as increase in ATF3 protein level at 1 uM by Western blot analysis; format: cell-based
# Mus musculus [23] = assay: Toxicity in human NCI-H1703 cells xenografted athymic NCr nu/nu Charles river mouse assessed as change in body weight at 6 umol/kg, iv administered 3 times a week for 3 weeks (reference value: 22.5 +/- 0.4g); format: organism-based; conditions: in vivo, 504 h
# Mus musculus [24] = assay: Induction of JNK phosphorylation in human NCI-H1703 cells xenografted NCr nu/nu Charles river mouse tumor assessed as increase in ATF3 protein level at 6 umol/kg, iv administered 3 times a week for 3 weeks by immunohistochemical analysis; format: functional, organism-based
# [25] = Activation of JNK phosphorylation in human NCI-H1703 cells assessed as increase in ATF3 protein level at 1 uM within 2 hrs by Western blot analysis; format: cell-based
# NCI-H1703 [26] = assay: Induction of apoptosis in human NCI-H1703 cells assessed as caspase 3 activation after 1 to 6 hrs by Western blot analysis; format: functional, cell-based
# [27] = Activation of JNK phosphorylation in human NCI-H1703 cells assessed as increase in ATF3 mRNA level at 5 uM after 1.5 hrs by quantitative real-time PCR analysis relative to control; format: cell-based; summary of the method: as §4
# [28] = Activation of JNK phosphorylation in human NCI-H1703 cells assessed as ATF2 phosphorylation at Thr71 at 1 uM by Western blot analysis; format: cell-based; summary of the method: as §5
# NCI-H1703 [29] = assay: Cell cycle arrest in human NCI-H1703 cells assessed as accumulation at G2 phase at 1 uM after 6 hrs by FACS analysis (reference value: 8%); format: functional
# NCI-H1703 [30] = assay: Induction of apoptosis in human NCI-H1703 cells assessed as caspase 3 cleavage at 1 uM pretreated with ATF3 siRNA for 48 hrs before compound challenge measured after 8 hrs by Western blot analysis; format: functional, cell-based; summary of the method: as §2
smiles,measurement,setting,value
CCOC(=O)N1CCN(/[N+]([O-])=N/Oc2cc(OC)c([N+](=O)[O-])cc2[N+](=O)[O-])CC1,t1/2,[1],38.6 min
same,pIC50,NCI-H2122,5.24
same,pIC50,NCI-H1703 [2],5.80
same,pIC50,[3],< 5.00
same,pIC50,[4],5.68
same,pIC50,NCI-H441,5.60
same,Activity,[5],inactive
CCOC(=O)N1CCCN(/[N+]([O-])=N/Oc2cc(C)c([N+](=O)[O-])cc2[N+](=O)[O-])CC1,t1/2,[1],25.7 min
same,pIC50,NCI-H2122,5.00
same,pIC50,NCI-H1703 [2],5.78
same,pIC50,[3],< 5.00
same,pIC50,[4],5.52
same,pIC50,NCI-H441,5.69
same,Activity,[5],inactive
CCOC(=O)N1CCN(/[N+]([O-])=N/Oc2ccc([N+](=O)[O-])cc2[N+](=O)[O-])CC1,Activity,NCI-H1703 [6],inactive
same,Activity,[7],inactive
same,Activity,[8],inactive
same,fold change (FC),[9],8
same,Activity,NCI-H1703 [10],Active
same,pIC50,NCI-H2122,5.50
same,Activity,[11],inactive
same,pIC50,NCI-H1703 [2],6.24
same,Activity,NCI-H1703 [12],14.4%
same,Activity,Mus musculus [13],Active
same,Activity,NCI-H1703 [14],inactive
same,Activity,[15],inactive
same,Activity,NCI-H1703 [16],Active
same,Activity,NCI-H1703 [17],Active
same,Activity,[18],Active
same,Activity,NCI-H1703 [19],49%
same,pIC50,[3],< 5.00
same,pIC50,[4],6.07
same,pIC50,NCI-H441,6.03
same,Activity,[20],Active
same,growth inhibition (GI),NCI-H1703 [21],Active
same,Activity,[22],tde
same,Activity,Mus musculus [23],24.9 g
same,Activity,Mus musculus [24],Active
same,Activity,[5],Active
same,Activity,[25],Active
same,Activity,NCI-H1703 [26],Active
same,fold change (FC),[27],10
same,Activity,[28],Active
same,Activity,NCI-H1703 [29],37%
same,Activity,NCI-H1703 [30],inactive

# — ChEMBL document CHEMBL1914422, “Activation of the c-Jun N-terminal kinase/activating transcription factor 3 (ATF3) pathway characterizes effective arylated diazeniumdiolate-based nitric oxide-releasing anticancer prodrugs” (J Med Chem, 2011)
